Test results as given in ChEMBL document CHEMBL1153986, “Novel approach for chemotype hopping based on annotated databases of chemically feasible fragments and a prospective case study: new melanin concentrating hormone antagonists” (J Med Chem, 2009).
One block for each compound: values may come before it.

How the values were obtained:
[1] = target: T1, Melanin-concentrating hormone receptor 1 (Homo sapiens, UniProt Q99705); experiment: Antagonist activity at MCH1R; type: functional
In short: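 MCH-1 receptor-expressing CHO cells seeded 24 h before (5000 cells/well), loaded with calcium assay kit containing 10 mM probenicide for 90 min at 37 °C, 5% CO2. Serial dilutions of compound added, 20 min at room temperature in the dark, then submaximal MCH challenge; intracellular calcium change recorded on FLIPR III.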

[2] = target: T1, Melanin-concentrating hormone receptor 1
[3] = target: T1, Melanin-concentrating hormone receptor 1; experiment: Antagonist activity at MCH1R by [35S]GTPgammaS binding assay; type: functional

T1 sequence (Q99705 whole entry): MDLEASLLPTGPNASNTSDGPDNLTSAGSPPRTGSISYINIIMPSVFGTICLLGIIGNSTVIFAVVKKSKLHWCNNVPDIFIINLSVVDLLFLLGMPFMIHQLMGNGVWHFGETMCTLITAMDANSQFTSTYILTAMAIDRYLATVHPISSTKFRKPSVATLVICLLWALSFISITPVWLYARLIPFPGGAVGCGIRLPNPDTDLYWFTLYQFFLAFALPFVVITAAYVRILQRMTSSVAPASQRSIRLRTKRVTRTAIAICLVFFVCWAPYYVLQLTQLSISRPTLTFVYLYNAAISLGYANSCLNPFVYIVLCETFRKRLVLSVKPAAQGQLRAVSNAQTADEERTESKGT

Activity [1]: 1.5 nM
SMILES: O=c1cc(/C=C/c2ccccc2)ccn1-c1ccc(OCCN2CCCC2)cc1

IC50 [2]: 0.0457 µM
SMILES: COc1cc(-n2ccnc(NCCc3ccccc3)c2=O)ccc1OCCN1CCCC1

Activity [1]: 2.1 nM
SMILES: COc1cc(-n2cnc3cc(-c4ccccc4)ccc3c2=O)ccc1OCCN1CCCC1

IC50 [2]: 0.105 µM
SMILES: COc1cc(-n2ccnc(CCCc3ccccc3)c2=O)ccc1OCCN1CCCC1

Ki [1]: 0.077 µM
SMILES: COc1cc(-c2cnc3[nH]c(-c4ccc(Cl)cc4)cn3c2=O)ccc1OCCN1CCCC1

IC50 [2]: 0.0832 µM
SMILES: COc1cc(-n2ccnc(OCCc3ccccc3)c2=O)ccc1OCCN1CCCC1

Second part, the compound before the results:

SMILES: Cn1cc(CCN2CCCC2)c2ccc(-n3ccc4nc(-c5ccc(Cl)cc5)sc4c3=O)cc21
Ki [1]: 0.00316 µM

SMILES: COc1cc(-n2nnc3cc(-c4ccc(Cl)cc4)sc3c2=O)ccc1N1CC[C@@H](O)C1
IC50 [1]: > 5 µM

SMILES: CC(C)N(C)c1nc2cc(-c3noc(COCc4ccc(Cl)cc4)n3)ccc2[nH]1
IC50 [1]: 0.007 µM

SMILES: CCN(CC)Cc1ccc2c(c1)CCC(N1CCN(CCc3ccc(F)cc3)CC1=O)C2 (centres undefined)
Ki [1]: 0.003 µM

SMILES: CN(C)CC1CCc2cc(NC(=O)c3ccc(-c4ccc(F)cc4)cc3)ccc2C1 (centres undefined)
IC50 [3]: 0.019 µM

SMILES: CN(C)CCOc1ccc(-n2ccn(-c3ccc(Oc4ccccc4)cc3)c2=O)cc1
IC50 [1]: > 0.1 µM

SMILES: C(=C\c1ccc(-c2nnc(CSCCOc3ccccc3)o2)cc1)/CN1CCCC1
Activity [1]: 1.9 nM

SMILES: CN[C@@H]1CCN(c2ccc(-n3ccc4cc(-c5ccc(C(F)(F)F)cc5)sc4c3=O)cn2)C1
Ki [1]: 0.0033 µM
